Laboratory results as given in ChEMBL document CHEMBL4393735, “Molecular modelling, synthesis, and biological evaluations of a 3,5-disubstituted isoxazole fatty acid analogue as a PPARα-selective agonist” (Bioorg Med Chem, 2019).
Active and inactive are the calls of the source.

What was measured:
SGBS [1] = test: Upregulation of PPARgamma gene expression in human preadipocyte derived from Simpson-Golabi-Behmel syndrome (SGBS) patient at 25 uM measured for 12 days by qRT-PCR analysis; type: functional, cell-based
How it was run: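 SGBS cells grown 4 days in biotin/D-pantothenate medium, then differentiated without FBS (apo-transferrin, insulin, T3, hydrocortisol, IBMX, dexamethasone) with 25 μM compound or 0.1 % DMSO added from day 0. After 4 days, switched to maintenance medium without IBMX/dexamethasone, renewed day 8. qPCR on days 0, 4, 8, 12, normalized to TBP (comparative threshold) and to day 0. Minimum three biological replicates in duplicate, mean ± SEM.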

SGBS [2] = test: Upregulation of CD36 gene expression in human preadipocyte derived from Simpson-Golabi-Behmel syndrome (SGBS) patient at 25 uM measured for 12 days by qRT-PCR analysis; type: functional, cell-based
How it was run: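 SGBS cells were differentiated with serum-free induction medium containing 25 μM test agent, 2 μM rosiglitazone or 0.1% DMSO from day 0. IBMX and dexamethasone were removed on day 4 and medium was renewed on day 8. RNA was taken on days 0, 4, 8 and 12 for qPCR, normalized to TBP and to day 0. At least three biological replicates in duplicate, two-way ANOVA with Bonferroni.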

[3] = target: T1, Oxysterols receptor LXR-alpha (Homo sapiens) (UniProt Q13133); test: Agonist activity at full length human GAL4-DBD fused LXRalpha LBD (164 to 447 residues) expressed in COS1 cells at 25 to 50 uM measured after 18 hrs by dual luciferase reporter gene assay; type: cell-based
T1 sequence (whole entry): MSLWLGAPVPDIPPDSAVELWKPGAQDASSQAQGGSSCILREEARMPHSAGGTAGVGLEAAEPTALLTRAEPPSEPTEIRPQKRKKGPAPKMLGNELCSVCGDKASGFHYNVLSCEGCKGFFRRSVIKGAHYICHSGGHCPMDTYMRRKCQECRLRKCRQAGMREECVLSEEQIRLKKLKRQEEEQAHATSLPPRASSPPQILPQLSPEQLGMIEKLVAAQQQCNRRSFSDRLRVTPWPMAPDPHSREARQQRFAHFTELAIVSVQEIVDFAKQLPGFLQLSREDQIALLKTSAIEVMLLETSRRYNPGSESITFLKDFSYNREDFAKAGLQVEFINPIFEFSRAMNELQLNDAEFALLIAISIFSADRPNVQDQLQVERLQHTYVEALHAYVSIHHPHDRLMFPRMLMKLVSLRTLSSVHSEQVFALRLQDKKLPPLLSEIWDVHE
How it was run: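 COS-1 cells were transfected using Lipofectamine 2000 with GAL4-DBD–human NR-LBD plasmid, a 5×UAS-SV40 firefly luciferase reporter and pRL-CMV. After 6 h, cells were treated with 0, 25 or 50 μM in 0.1% DMSO (final) for 18 h. Firefly signal was normalized to Renilla, then to DMSO control and GAL4-only. Three biological replicates in quadruplicate, mean ± SEM, two-way ANOVA with Bonferroni.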

[4] = target: T2, Peroxisome proliferator-activated receptor alpha (Mus musculus) (UniProt P23204); test: Agonist activity at PPARalpha in C57BL/6N mouse primary hepatocytes assessed as SREBF1 mRNA expression at 50 uM measured after 18 hrs by qRT-PCR analysis; type: cell-based
T2 sequence (whole entry): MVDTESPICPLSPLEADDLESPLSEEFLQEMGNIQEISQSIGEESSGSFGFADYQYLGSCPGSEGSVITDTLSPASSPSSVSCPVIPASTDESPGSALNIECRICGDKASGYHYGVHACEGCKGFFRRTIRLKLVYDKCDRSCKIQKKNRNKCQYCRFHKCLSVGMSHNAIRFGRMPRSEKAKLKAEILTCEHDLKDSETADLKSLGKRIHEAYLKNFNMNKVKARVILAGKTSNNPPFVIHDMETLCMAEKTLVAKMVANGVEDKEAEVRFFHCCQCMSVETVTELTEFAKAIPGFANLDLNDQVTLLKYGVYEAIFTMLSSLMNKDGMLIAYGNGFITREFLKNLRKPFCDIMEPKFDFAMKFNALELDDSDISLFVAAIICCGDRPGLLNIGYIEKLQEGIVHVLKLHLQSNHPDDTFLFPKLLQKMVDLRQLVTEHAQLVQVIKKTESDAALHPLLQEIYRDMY
How it was run: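 Treatment for 18 h at 50 μM (or 1 μM for the 1 μM agents), DMSO vehicle. Harvested for qPCR. mRNA normalized to TBP by the comparative threshold method, expressed relative to DMSO control. Two biological replicates run in duplicate, mean ± SEM. Primary hepatocytes came from male C57BL/6N mice aged 7–8 weeks, isolated by portal-vein perfusion and digestion, seeded on collagen I and used on day 2. HuH-7 cells were kept in DMEM with 10% FBS and ITS.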

Activity [3]: inactive | Activity [4]: Active
SMILES: CCCCCCCc1cc(CCCCCC(=O)O)no1
Activity (SGBS [1]): Active | Activity (SGBS [2]): Active
